Bioassay records from PubChem BioAssay.
APP 5'UTR act = activates APP 5'UTR luciferase reporter; SH-SY5Y APP 5'UTR luciferase reporter, luminescence; zero percent = DMSO vehicle wells; 190,000 compounds, 1% hits; activation, % at 2 µM; AID 1276;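 active = activation above a set limit, based on mean plus 3 SD of controls, cut at about 140% in these data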
STAT1 act = increases IFN-gamma driven STAT1 reporter signal; NIH 3T3 STAT1-luciferase reporter, luminescence; 100% = IFN-gamma alone, no compound; 200,000 compounds, 2.6% hits; AID 932; activation (% of control), % at 5.5 µM;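 active = activation above the screen-wide mean activation plus 3 SD, cut at about 130% in these data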
NF-kB expr up = NF-kB expression increase, human neuronal cells. NF-kB reporter expression; hits give high values. 190,000 compounds, 1.6% hits. fold change at 12.5 µM; in the data active = fold change above about 3.3
STAT3 act = increases IL-6 driven STAT3 reporter signal. U3A cells, IL-6 STAT3-luciferase reporter, luminescence; 100% = signal with IL-6 EC80 alone. activation (% of control), % at 5.6 µM. 190,000 compounds, 0.91% hits;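 active = activation above the screen-wide mean of compound activation plus 3 SD, cut at about 130% in these data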
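Material: STAT3-luciferase reporter U3A cells; Probe or stimulus: IL-6 (33 ng/mL); Incubation: compound pre-incubation 1 h before IL-6, then 6 h stimulation at 37 °C; Technique: luminescence from STAT3-driven luciferase reporter; Evaluation: % activation versus median of IL-6-stimulated wells; Controls: IL-6-only high control.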
STAT1 blocker = reduces IFN-gamma driven STAT1 reporter signal | AID 920 | NIH 3T3 STAT1-luciferase reporter, luminescence | 200,000 compounds, 0.35% hits | inhibition, % at 5.5 µM;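 active = inhibition above a set limit, the mean inhibition across all tested compounds plus 3 SD, cut at about 34% in these data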
STAT3 blocker = STAT3 signaling inhibition | U3A cells, IL-6 STAT3-luciferase reporter, luminescence; host cell line lacks STAT1 | inhibition, % at 5.5 µM | 190,000 compounds, 0.89% hits | AID 862;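 active = inhibition above the mean inhibition across all screened compounds plus 3 SD, cut at about 44% in these data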
Of the large screens only hits and unclear results are named; the others gave an inactive call. In the library only some 4.9% were active in any assay of this set; here they are far more common.

CN(C)c1ccc(-c2nc3ccccn3c2/N=C/c2ccc(Br)cc2)cc1	APP 5'UTR act 158, STAT1 act 134
Cc1cccn2cc(-c3ccc(S(=O)(=O)N4CCCCC4)cc3)nc12	none
CCOc1cc(NC(=S)NCCOC)c(OCC)cc1NC(=O)c1ccco1	none
COc1ccc(-c2cc(=O)c3cc(C)ccc3[nH]2)cc1	STAT1 act 150, NF-kB expr up 6.5
O=C(c1ccccc1)c1nnc(-c2ccccc2F)o1	NF-kB expr up 9.75
c1ccc(COc2ccc(OCCOCCn3cncn3)cc2)cc1	APP 5'UTR act 154, NF-kB expr up 3.6
O=C(CCCOc1ccc(Cl)cc1Cl)N/N=C/c1cccc([N+](=O)[O-])c1	none
C/C(=N\NC(=O)c1ccc(Br)cc1)c1cccc(NC(=O)c2cccnc2)c1	none
COc1cc(C(Nc2ccccn2)c2ccc3ccc(C)nc3c2O)cc(OC)c1O (stereo not drawn)	NF-kB expr up 6
COc1ccccc1N(CC(O)Cn1ccnc1C)S(=O)(=O)c1ccccc1 (stereo not drawn)	none
Cc1cc(C(=O)N/N=C2\CC(=O)c3ccccc32)c(C)n1-c1ccccc1	STAT1 act 137
COC(=O)Cn1cc([N+](=O)[O-])nc1C	none
COc1ccc(N2CCN(C(CNS(C)(=O)=O)c3ccco3)CC2)cc1 (stereo not drawn)	none
CCOC(=O)C1(Cc2ccccc2)CCN(Cc2cc(OC)c3c(c2)OCO3)CC1	none
C(=N\Nc1nc2ccccc2[nH]1)/c1cccs1	APP 5'UTR act 137, STAT1 act 148, NF-kB expr up 4.1
O=C(Nc1ccc(Cl)cn1)c1cc2ccccc2o1	APP 5'UTR act 205, NF-kB expr up 9.2
CN(C)c1ccc(N=C/C=C2\N(C)c3ccccc3C2(C)C)cc1	APP 5'UTR act 143
Cc1nsc(Nc2ccc([N+](=O)[O-])cc2)c1C#N	none
Cc1ccc(NC(=O)NNC(=O)c2ccccc2)cc1	none
O=C(c1cc(-c2ccc(Cl)cc2)on1)N1CCOCC1	APP 5'UTR act 158, STAT1 act 144, NF-kB expr up 5
Cc1ccsc1/C=N/Nc1ncnc2nc[nH]c12	STAT1 act 138.2
COc1ccccc1/C=N\Nc1cn[nH]c(=O)c1Cl	NF-kB expr up 9.09
CCOC(=O)Cc1csc(NC(=O)COc2cc(C)cc(C)c2)n1	none
COC(=O)c1ccc(CN2CCN(C(C)C)C(CCO)C2)cc1 (stereo not drawn)	none
CCOC(=O)c1sc(=NC(=O)c2cccc(C)c2)n(C)c1C	APP 5'UTR act 161.9, STAT1 act 142.5, NF-kB expr up 3.49
C/C(=N\Nc1nc2ccccc2[nH]1)c1ccc2c(c1)OCO2	none
Cc1cc(Br)ccc1NC(=O)CN1C(=O)C2C3CC(c4ccccc4)C(C3)C2C1=O (stereo not drawn)	none
COc1ccccc1N1C(=O)N(C(C)=O)C2C1Nc1ccccc1N2C (stereo not drawn)	STAT3 act 134
Cc1cc2nc(-c3ccc(SCc4ccc(C#N)cc4)nc3)[nH]c2cc1C	none
Cc1ccc(NC(=S)c2ccccc2)cc1	STAT1 act 139
Cc1[nH]c2ccccc2c1N=Nc1cccc(C(=O)O)c1	STAT1 act 147, NF-kB expr up 4.1
COc1ccc(N(CC(=O)Nc2cccc(N(C)S(C)(=O)=O)c2)S(=O)(=O)c2ccccc2)cc1Cl	none
COC(=O)CC1C(=O)NCCN1C(=S)NC(=O)c1sc2ccccc2c1Cl (stereo not drawn)	none
c1ccc(-c2csc(NNC3=NCCCCC3)n2)cc1	STAT1 act 131.9
CC1CCCCN1C(=O)c1cc(-c2ccc(Cl)c(Cl)c2)on1 (stereo not drawn)	STAT1 act 133
Cc1cc(OCC(=O)NC(C)c2ccccc2)ccc1[N+](=O)[O-] (stereo not drawn)	none
COc1cccc(-n2ccnc2SCC(=O)Nc2cc(C)on2)c1	none
NCC12CC3CC(C1)CC(c1ccc(Cl)cc1)(C3)C2	none
COc1ccc(-c2cc(C(=O)NC(C)C)no2)cc1	STAT1 act 144, NF-kB expr up 3.7
NC(=O)NCCC1=CCCCC1	none
CC(C)C[C@H](NC(=O)OC(C)(C)C)c1n[nH]c(=S)n1N	none
CCOC(=O)c1c(NC(=O)CSC2=NN3CCCC(=O)N=C3S2)sc2c1CCCCC2	none
O=[N+]([O-])c1ccc(N/N=C/c2ccccc2)c(F)c1	STAT1 act 145
N#Cc1c(/N=C/c2cc3ccccc3s2)sc2c1CCC2	none
Cc1cc(C)c(S(=O)(=O)Nc2cc(SCC(=O)O)c(O)c3ccccc23)cc1C	STAT3 act 135
O=C(Nc1cccc([N+](=O)[O-])c1)C(=O)N1CCCCC1	STAT1 act 132
